{"data": "Assay results collected from several papers", "target": "Rho-associated protein kinase 2 (ROCK2, Homo sapiens, UniProt O75116)"}
{"Compound": "CN(C)C(=O)Cn1cc(-c2nc(C3(c4ccc(-c5cnc(N)nc5)cc4)CC3)no2)cn1", "assay": "cell-free assay, competition with immobilised ligand", "setting": "1 µM", "remaining binding": "89%"}
{"Compound": "N[C@H]1CCN(c2nccc(-c3cnn4ncccc34)n2)C1", "assay": "binding", "setting": "1 µM", "remaining binding": "100%"}
{"Compound": "FC(F)(F)Oc1cccc(-c2cnc3ccc(-c4ccncc4)nn23)c1", "assay": "binding, competition with immobilised ligand", "setting": "5 µM", "remaining binding": "42%"}
{"Compound": "Cc1cc(-n2nc(Cc3cc(F)cc(C(F)(F)F)c3)nc2C)ccc1C(N)=O", "assay": "cell-free assay, competition with immobilised ligand", "setting": "1 µM", "remaining binding": "96%"}
{"Compound": "CNC(=O)[C@@H]1CC[C@@H](n2c(-c3ccc4cnccc4c3)nc3ccc(C(=O)NCc4cccc(C(N)=O)c4)cc32)C1", "assay": "binding, competition with immobilised ligand", "setting": "1 µM", "remaining binding": "100%"}
{"Compound": "c1cnn2ncc(-c3ccnc(N4CCC45COC5)n3)c2c1", "assay": "binding", "setting": "1 µM", "remaining binding": "70%"}
{"Compound": "Cc1cnc(Nc2ccc(C(=O)N3CCC(N4CCCC4)CC3)cc2)nc1-c1cc2ccccc2s1", "assay": "binding, competition with immobilised ligand", "setting": "1 µM", "remaining binding": "11%"}
{"Compound": "CC(C)(C)c1ccc(-c2nc(CBr)nn2-c2cccc(O)c2)cc1", "assay": "cell-free assay, competition with immobilised ligand", "setting": "10 µM", "remaining binding": "58%"}
{"Compound": "CN(C)c1nccc(-c2cnn3ncccc23)n1", "assay": "binding", "setting": "1 µM", "remaining binding": "84%"}
{"Compound": "CC1=C(C#N)C(c2ccc3c(c2)c(NC(=O)c2ccccc2C)nn3C)C(C#N)=C(C)N1", "assay": "cell-free assay, competition with immobilised ligand", "setting": "1 µM", "remaining binding": "93%"}
{"Compound": "O=C(c1ccc(Nc2nccc(-c3cc4ccccc4s3)n2)cc1)N1CCC(N2CCCC2)CC1", "assay": "binding, competition with immobilised ligand", "setting": "1 µM", "remaining binding": "7.4%"}
{"Compound": "F[C@@H]1CCN(c2nccc(-c3cnn4ncccc34)n2)C1", "assay": "binding", "setting": "1 µM", "remaining binding": "100%"}
{"Compound": "C[C@H](c1cccc(C#N)c1)n1cc(Cl)cc(C(N)=O)c1=N", "assay": "cell-free assay, competition with immobilised ligand", "setting": "1 µM", "remaining binding": "94%"}
{"Compound": "c1cncc(-c2cccc(Nc3nccc(NC4CCCCC4)n3)c2)c1", "assay": "binding, competition with immobilised ligand", "setting": "10 µM", "remaining binding": "25%"}
{"Compound": "O=C(NCC1CCOCC1)c1n[nH]cc1NC(=O)c1c(F)cccc1F", "assay": "binding, competition with immobilised ligand", "setting": "1 µM", "remaining binding": "64%"}
{"Compound": "Cc1cnn2ncc(-c3ccnc(N(C)C)n3)c2c1", "assay": "binding", "setting": "1 µM", "remaining binding": "95%"}
{"Compound": "Nc1ncc2c(n1)-c1c([nH]c3ccc(C#CC4CC4)cc13)CCCC2", "assay": "binding, competition with immobilised ligand", "setting": "1 µM", "remaining binding": "75%"}
{"Compound": "COCCOc1nc(-c2ccc(Cl)nc2)nc2c1CN(C(=O)c1ncn3ccccc13)CC2", "assay": "cell-free assay, competition with immobilised ligand", "setting": "0.1 µM", "remaining binding": "76%"}
{"Compound": "COc1ccnn2ncc(-c3ccnc(N(C)C)n3)c12", "assay": "binding", "setting": "1 µM", "remaining binding": "100%"}
{"Compound": "C=CC(=O)N1CCC(C(=O)NCC(=O)N2CCN(c3nc(-c4cnc(N)nc4C(F)F)nc(N4CCOCC4)n3)CC2)CC1", "assay": "binding, competition with immobilised ligand", "setting": "1 µM", "remaining binding": "90%"}
{"Compound": "O=C(N[C@H]1CCCCC/C=C\\C2C[C@@]2(C(=O)O)NC(=O)[C@@H]2C[C@@H](Oc3ccncc3)CN2C1=O)OC1CCCC1 (stereo partly drawn)", "assay": "binding, competition with immobilised ligand", "setting": "1 µM", "remaining binding": "100%"}
{"Compound": "O=C(NCCCN1CCOCC1)c1ccc(Nc2nccc(-c3cc4ccccc4s3)n2)cc1", "assay": "binding, competition with immobilised ligand", "setting": "1 µM", "remaining binding": "46%"}
{"Compound": "C[C@@H]1CN(c2ccc3ncc(-c4ccc5[nH]nc(C6CC6)c5c4)n3n2)C[C@H](C)O1", "assay": "binding, competition with immobilised ligand", "setting": "0.5 µM", "remaining binding": "21%"}
{"Compound": "O=C(NCCCC1CCCCC1)c1ccc(CNC(=O)c2cnn(-c3ccccc3)c2C(F)(F)F)cc1", "assay": "cell-free assay, competition with immobilised ligand", "setting": "0.1 µM", "remaining binding": "100%"}
